Sampled rows, rich in hits. Any-hit rate of the full collection: about 2.5%.
PMI act: increases human mannose-6-phosphate isomerase activity; purified human PMI, coupled resazurin fluorescence, 20 min; active compounds read high; 1 = vehicle control, 0 substrate-free wells; activation factor at 20 µM; actives 0.005% (n = 190,000); AID 1214;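 active = activation factor of 2 or more at 20 µM, relative to plate controls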
FLuc stim CS: firefly luciferase counter-screen for stimulation assays. P08659. ATPlite luciferase biochemical, luminescence, 10 min; 0 = ATP-free wells, 1 = DMSO control. activation factor at 10 µM. 200,000 tested, under 10 active. AID 1027;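 active = luciferase activation factor, scaled between plate controls, of at least 2 with compound at 10 µM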
Target sequence (P08659 whole entry, looked up): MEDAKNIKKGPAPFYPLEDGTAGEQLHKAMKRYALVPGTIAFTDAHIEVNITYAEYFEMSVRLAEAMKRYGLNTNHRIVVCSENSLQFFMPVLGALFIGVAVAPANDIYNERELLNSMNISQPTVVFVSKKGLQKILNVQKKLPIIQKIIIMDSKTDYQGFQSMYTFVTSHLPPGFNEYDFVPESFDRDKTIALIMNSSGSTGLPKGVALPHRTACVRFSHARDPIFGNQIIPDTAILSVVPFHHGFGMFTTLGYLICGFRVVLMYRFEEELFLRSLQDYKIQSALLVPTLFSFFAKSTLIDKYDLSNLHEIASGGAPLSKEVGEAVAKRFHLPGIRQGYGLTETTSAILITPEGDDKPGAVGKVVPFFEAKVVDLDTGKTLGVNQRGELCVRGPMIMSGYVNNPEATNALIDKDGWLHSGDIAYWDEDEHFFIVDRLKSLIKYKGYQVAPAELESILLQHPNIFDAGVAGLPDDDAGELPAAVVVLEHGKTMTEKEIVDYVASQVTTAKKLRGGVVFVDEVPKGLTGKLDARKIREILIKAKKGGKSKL
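Assay system: Luciferase/luciferin reagent mix; Medium: PBS as buffer for the ATP substrate; Dosing: test compounds dosed from 2 mM stocks in 100% DMSO; Times: 10 min, room temperature; Signal: luminescence from luciferase reaction; Read-out: luciferase activation; Controls: No-ATP low control, compound-free enzyme-plus-ATP high control.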
FLuc inh counter: Photinus pyralis luciferase inhibition counter-screen | inhibition, % at 10 µM | ATPLite firefly luciferase biochemical luminescence, 10 min | AID 1006 | actives 1.5% (n = 200,000);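 active = inhibition above about 50% when tested at 10 µM, limit read from the data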
Diaph act CS: activates diaphorase or chemically reduces, flagging diaphorase assay artifacts. Diaphorase/resazurin coupled assay, resorufin fluorescence, 16 min; active compounds read high; 1 = vehicle wells, 0 = NADH-free wells. activation factor at 20 µM. actives 0.005% (n = 190,000). AID 1229;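 active = diaphorase activity raised at least twofold by the compound at 20 µM; inactive = activation factor below 2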
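Material: Purified diaphorase enzyme from Clostridium kluyveri | Buffer or medium: 50 mM HEPES pH 7.4 with 4.542 mM MgCl2, 0.005% Tween 20 | Times: 16 min enzyme reaction, ambient temperature | Signal: Red resorufin fluorescence at 544/590 nm excitation/emission | Measure: Increased resorufin signal from activators or reducing compounds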
PMI act hi M6P: increases human PMI activity with near-saturating mannose 6-phosphate; actives 0.34% (n = 190,000); activation factor at 20 µM; P34949; AID 1216; coupled PMI enzyme assay, resazurin fluorescence, 20 min; active compounds read high; 1 = untreated enzyme, 0 = substrate-free blank;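 active = activation factor of 2 or more at 20 µM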
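assay system = human phosphomannose isomerase with PGI, G6PDH, diaphorase coupling enzymes | quantity = 15 ng/mL PMI | incubation = enzyme reaction with compound 20 min at room temperature | medium = HEPES pH 7.4 buffer with MgCl2 and Tween-20 | compound dosing = one concentration, 20 µM, in 1% DMSO | measured by = Diaphorase-driven resazurin-to-resorufin fluorescence, excitation 544, emission 590 nm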
Diaph inh CS: diaphorase inhibition or chemical oxidation counter-screen | diaphorase resazurin-to-resorufin fluorescence, NADH, 16 min; bacterial (C. kluyveri) enzyme, not human | actives 0.69% (n = 190,000) | inhibition, % at 20 µM;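 active = primary screen inhibition at 20 µM above a set limit, cut at about 50% in these data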;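 note: plate controls were DMSO with full reaction for no effect and wells lacking NADH for full effect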
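Benchmarks: positive control wells lacking NADH, neutral wells with DMSO only. System: bacterial diaphorase enzyme (C. kluyveri). Input: 0.14 U/mL diaphorase, enzyme working solution. Detection: resorufin fluorescence, excitation 544 nm, emission 590 nm. Times: 16-min room-temperature incubation before reading.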
Numbers without * were called inactive.

SMILES | PMI act | FLuc stim CS | FLuc inh counter | Diaph act CS | PMI act hi M6P | Diaph inh CS
Cc1nc2c(ccc3nc(NC(=O)c4ccc5c(c4)OCCO5)sc32)s1 | 0.9 | 0.1 | 86* | 1.1 | 1 | -11
Cc1cc2nc(-c3ccc(SCc4ccc(C(=O)O)cc4)nc3)[nH]c2cc1C | 1.1 | 0.8 | 18 | 0.9 | 1.2 | 14
COc1cc(/C=N/NC(=S)NCCN2CCOCC2)ccc1O | 0.9 | 1 | -5 | 0.9 | 1 | 12
O=C(O)c1cccc(NC(=S)N/N=C/c2cccc(O)c2)c1 | 1.1 | 0.7 | 25 | 1.1 | 1.1 | -5
CC(C(=O)O)n1cc(Cl)cn1 (configuration not stated) | 1.2 | 1 | -4 | 1 | 1.2 | 0
Cc1ccc(N/N=C(\C#N)C(=N)N2CCCCCC2)cc1 | 1 | 0.5 | 51* | 1 | 1.1 | -3
Oc1cc2ccccc2cc1-c1n[nH]c(=S)o1 | 1.1 | 1 | -2 | 0.8 | 0.9 | 23
Cc1ccc(-n2c(-c3ccccc3)c[n+]3c2CCC3)cc1 | 1 | 1 | -1 | 0.2 | 1 | 79*
Cc1cc(C)n2nc(C(=O)Nc3ccc(S(=O)(=O)N4CCCCC4)cc3)nc2n1 | 1 | 1 | -4 | 0.8 | 1 | 20
O=C1/C(=C/c2cccs2)COc2ccccc21 | 0.9 | 0.3 | 71* | 0.9 | 0.9 | 8
CCOc1ccc(NC(=O)COc2ccccc2)c([N+](=O)[O-])c1 | 1 | 0.4 | 59* | 1 | 1 | 2
CC(C)c1ccc(Nc2ncccc2C(=O)O)cc1 | 1 | 0.3 | 67* | 1.1 | 1 | -5
NS(=O)(=O)c1cccc(NC(=O)Cc2ccc(Cl)c(Cl)c2)c1 | 1 | 1 | 1 | 0.8 | 0.9 | 18
O=C(O)c1cccc(N2C(=O)/C(=C/c3ccc(SCc4ccc(Cl)cc4)o3)SC2=S)c1 | 0.3 | 1 | 5 | 0.4 | 0.3 | 62*
COc1ccc2cc(C(c3nnnn3C3CCCC3)N3CCc4ccccc4C3)c(=O)[nH]c2c1 (configuration not stated) | 1 | 1.1 | -7 | 0.4 | 1.2 | 56*
CCc1ccc(NC(=O)c2noc3c2CCCCC3)cc1 | 0.9 | 0.9 | 10 | 0.9 | 1 | 14
COc1ccc(C(=O)C2CCCN(C(=O)COc3ccc(C(C)=O)cc3)C2)cc1F (configuration not stated) | 0.4 | 1 | 4 | 0.3 | 0.6 | 70*
CCc1ccc2c(c1)c(N=NC1=NC(=O)CS1)c(O)n2C | 1 | 1 | -4 | 0.2 | 1.1 | 84*
O=C(NCCCN1CCOCC1)c1coc2ccccc2c1=O | 1.1 | 1.1 | -7 | 0.9 | 1.1 | 12
Cc1ccc(-c2nc3ccccc3c(=O)n2NC(=O)c2cccs2)cc1 | 1.1 | 1 | -3 | 1 | 1.1 | -4
CC(C)CCSc1nc2[nH]ncc2c(=O)[nH]1 | 1.1 | 1.1 | -5 | 1 | 1.1 | 3
CCn1c(C)cc(/C=C2/SC(=S)NC2=O)c1C | 0.9 | 0.5 | 52* | 0.8 | 0.9 | 22
Cc1cc(C)cc(Oc2ccccc2CO)c1 | 0.9 | 1.1 | -7 | 0.7 | 0.9 | 27
O=C(/C=C/c1ccc2c(c1)OCO2)c1ccc[nH]1 | 1 | 0.2 | 76* | 0.9 | 1 | 5
COC(=O)c1[nH]c2ccccc2c1NC(=O)CN1CCN(C(=O)c2ccco2)CC1 | 1 | 1.1 | -7 | 0.9 | 1 | 11
C#Cc1ccc([C@@H]2C=C(C(=O)N3CCN(Cc4ccc5c(c4)OCO5)CC3)O[C@H](OCCCCO)C2)cc1 | 1 | 1 | -2 | 0.5 | 1 | 53*
